According to ChEMBL document CHEMBL2034980, “N⁴-Phenyl-substituted 2-acetylpyridine thiosemicarbazones: cytotoxicity against human tumor cells, structure-activity relationship studies and investigation on the mechanism of action” (Bioorg Med Chem, 2012):
Active and inactive are the calls of the source. No cut-off for these calls is given here.

Columns and labels:
MCF7 [1] = experiment: Cytotoxicity against human MCF7 cells after 48 hrs by MTT assay; assay type: functional, cell-based; details: for IC50: MCF7, 48 h, read-out: IC50
Outline: (§1)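 MTT assay. Cells were grown in DMEM with 10% FBS and penicillin/streptomycin at 37 °C under 5% CO2, seeded at 1–2×10^3 cells/well and treated 12 h later with 1×10^-12 to 1×10^-5 M ([…] from DMSO stock, final DMSO <0.5%) for 48 h. MTT was added at 0.5 mg mL⁻¹, formazan dissolved in DMSO and read at 570 nm. IC50 is the concentration giving 50% cytotoxicity. Quadruplicates, ≥3 independent experiments.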

[2] = (§2) Cytotoxicity against human U87 cells expressing wild-type p53 after 48 hrs by MTT assay; assay type: functional, cell-based, U-87MG ATCC; details: U-87 MG, read-out: IC50; outline: as §1
U-87MG ATCC [3] = experiment: as §2; assay type: functional, cell-based; outline: as §1
T98G [4] = experiment: Cytotoxicity against human T98G cells expressing mutant p53 after 48 hrs by MTT assay; assay type: functional, cell-based; details: for IC50: read-out: IC50; outline: as §1
[5] = Haemolytic activity in human RBC after 1 hr by photometry; assay type: ADME, cell-based; details: Erythrocyte
Outline: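 Human EDTA blood was spun at 700xg for 10 min and the erythrocytes washed three times in cold PBS pH 7.4, then resuspended in it. Cells were incubated with varying compound concentrations for 1 h at 37 °C with shaking. After centrifugation, released haemoglobin was read at 540 nm to give the IC50. Mean ± SD, n = 4.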

MCF7 [6] = experiment: Induction of apoptosis in human MCF7 cells assessed as irregularities in cellular shape at 1 uM after 48 hrs by DAPI staining; assay type: functional, cell-based
MCF7 [7] = experiment: Induction of apoptosis in human MCF7 cells assessed as cell shrinkage at 1 uM after 48 hrs by DAPI staining; assay type: functional, cell-based
MCF7 [8] = experiment: Induction of apoptosis in human MCF7 cells assessed as membrane blebbing at 1 uM after 48 hrs by DAPI staining; assay type: functional, cell-based
MCF7 [9] = experiment: Induction of apoptosis in human MCF7 cells assessed as chromatin condensation at 1 uM after 48 hrs by DAPI staining; assay type: functional, cell-based
Outline: (§3)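 Cells were treated at 1 μM for 48 h, washed in PBS and fixed in 70% methanol for 30 min at room temperature. They were stained with 0.4 μg mL⁻¹ DAPI for 1 h in the dark, and nuclear condensation and fragmentation were scored by fluorescence microscopy (385–410 nm).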

MCF7 [10] = experiment: Induction of apoptosis in human MCF7 cells assessed as DNA fragmentation at 1 uM after 48 hrs by DAPI staining; assay type: functional, cell-based; outline: as §3
T98G [11] = experiment: Induction of apoptosis in human T98G cells assessed as irregularities in cellular shape at 1 uM after 48 hrs by DAPI staining; assay type: functional, cell-based
T98G [12] = experiment: Induction of apoptosis in human T98G cells assessed as cell shrinkage at 1 uM after 48 hrs by DAPI staining; assay type: functional, cell-based
T98G [13] = experiment: Induction of apoptosis in human T98G cells assessed as membrane blebbing at 1 uM after 48 hrs […]; assay type: functional, cell-based
T98G [14] = experiment: Induction of apoptosis in human T98G cells assessed as chromatin condensation at 1 uM after 48 hrs by DAPI staining; assay type: functional, cell-based; outline: as §3
T98G [15] = experiment: Induction of apoptosis in human T98G cells assessed as DNA fragmentation at 1 uM after 48 hrs by DAPI staining; assay type: functional, cell-based; outline: as §3
U-87MG ATCC [16] = experiment: Induction of apoptosis in human U87 cells assessed as irregularities in cellular shape at 1 uM after 48 hrs by DAPI staining; assay type: functional, cell-based
U-87MG ATCC [17] = experiment: Induction of apoptosis in human U87 cells assessed as cell shrinkage at 1 uM after 48 hrs by DAPI staining; assay type: functional, cell-based
U-87MG ATCC [18] = experiment: Induction of apoptosis in human U87 cells assessed as membrane blebbing at 1 uM after 48 hrs by DAPI staining; assay type: functional, cell-based
U-87MG ATCC [19] = experiment: Induction of apoptosis in human U87 cells assessed as chromatin condensation at 1 uM after 48 hrs by DAPI staining; assay type: functional, cell-based; outline: as §3
U-87MG ATCC [20] = experiment: Induction of apoptosis in human U87 cells assessed as DNA fragmentation at 1 uM after 48 hrs by DAPI staining; assay type: functional, cell-based; outline: as §3
MCF7 [21] = experiment: Induction of apoptosis in human MCF7 cells assessed as appearance of autophagolysosomes at 1 uM after 48 hrs by acridine orange/ethidium bromide staining-based microscopy; assay type: functional, cell-based
Outline: (§4)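 After 48 h at 1 μM, cells were incubated for 15 min in serum-free medium containing 1 μg mL⁻¹ acridine orange and 1 μg mL⁻¹ ethidium bromide. The medium was removed and cells imaged by inverted fluorescence microscopy (530–650 nm). Green/orange nuclear patterns and acidic cytoplasmic vacuoles were scored.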

T98G [22] = experiment: Induction of apoptosis in human T98G cells assessed as appearance of autophagolysosomes at 1 uM after 48 hrs by acridine orange/ethidium bromide staining-based microscopy; assay type: functional, cell-based; outline: as §4
U-87MG ATCC [23] = experiment: Induction of apoptosis in human U87 cells assessed as appearance of autophagolysosomes at 1 uM after 48 hrs by acridine orange/ethidium bromide staining-based microscopy; assay type: functional, cell-based; outline: as §4
MCF7 [24] = experiment: Induction of apoptosis in human MCF7 cells assessed as chromatin condensation at 1 uM after 48 hrs by acridine orange/ethidium bromide staining-based microscopy; assay type: functional, cell-based; outline: as §4
T98G [25] = experiment: Induction of apoptosis in human T98G cells assessed as chromatin condensation at 1 uM after 48 hrs by acridine orange/ethidium bromide staining-based microscopy; assay type: functional, cell-based; outline: as §4
U-87MG ATCC [26] = experiment: Induction of apoptosis in human U87 cells assessed as chromatin condensation at 1 uM after 48 hrs by acridine orange/ethidium bromide staining-based microscopy; assay type: functional, cell-based; outline: as §4

| SMILES | Activity (MCF7 [1]) | IC50 (MCF7 [1]) [nM] | IC50 [2] [nM] | Activity (U-87MG ATCC [3]) | Activity (T98G [4]) | IC50 (T98G [4]) [nM] | IC50 [5] [nM] | Activity (MCF7 [6]) | Activity (MCF7 [7]) | Activity (MCF7 [8]) | Activity (MCF7 [9]) | Activity (MCF7 [10]) | Activity (T98G [11]) | Activity (T98G [12]) | Activity (T98G [13]) | Activity (T98G [14]) | Activity (T98G [15]) | Activity (U-87MG ATCC [16]) | Activity (U-87MG ATCC [17]) | Activity (U-87MG ATCC [18]) | further results |
| --- | --- | --- | --- | --- | --- | --- | --- | --- | --- | --- | --- | --- | --- | --- | --- | --- | --- | --- | --- | --- | --- |
| CC(=NNC(=S)Nc1ccccc1F)c1ccccn1 (mixture of isomers) | Dose-dependent effect | 0.39 | 5 | Dose-dependent effect | Dose-dependent effect | 3.1 | > 10000 | Active | Active | Active | Active | Active | Active | Active | Active | Active | Active | Active | Active | Active | Activity (U-87MG ATCC [19]): Active; Activity (U-87MG ATCC [20]): Active; Activity (MCF7 [21]): Active; Activity (T98G [22]): Active; Activity (U-87MG ATCC [23]): Active; Activity (MCF7 [24]): Active; Activity (T98G [25]): Active; Activity (U-87MG ATCC [26]): Active |
| CC(=NNC(=S)Nc1cccc(I)c1)c1ccccn1 (mixture of isomers) | Dose-dependent effect | 45 | 84 | Dose-dependent effect | Dose-dependent effect | 61 | > 10000 | Active | Active | Active | Active | Active | Active | Active | Active | Active | Active | Active | Active | Active | Activity (U-87MG ATCC [19]): Active; Activity (U-87MG ATCC [20]): Active; Activity (MCF7 [21]): Active; Activity (T98G [22]): Active; Activity (U-87MG ATCC [23]): Active; Activity (MCF7 [24]): Active; Activity (T98G [25]): Active; Activity (U-87MG ATCC [26]): Active |
| CC(=NNC(=S)Nc1ccccc1)c1ccccn1 (mixture of isomers) | Dose-dependent effect | 0.18 | 1.4 | Dose-dependent effect | Dose-dependent effect | 6.8 | > 10000 | Active | Active | Active | Active | Active | Active | Active | Active | Active | Active | Active | Active | Active | Activity (U-87MG ATCC [19]): Active; Activity (U-87MG ATCC [20]): Active; Activity (MCF7 [21]): Active; Activity (T98G [22]): Active; Activity (U-87MG ATCC [23]): Active; Activity (MCF7 [24]): Active; Activity (T98G [25]): Active; Activity (U-87MG ATCC [26]): Active |
| CC(=NNC(=S)Nc1ccccc1[N+](=O)[O-])c1ccccn1 (mixture of isomers) | Dose-dependent effect | 5.7 | 4.3 | Dose-dependent effect | Dose-dependent effect | 6.6 | > 10000 | Active | Active | Active | Active | Active | Active | Active | Active | Active | Active | Active | Active | Active | Activity (U-87MG ATCC [19]): Active; Activity (U-87MG ATCC [20]): Active; Activity (MCF7 [21]): Active; Activity (T98G [22]): Active; Activity (U-87MG ATCC [23]): Active; Activity (MCF7 [24]): Active; Activity (T98G [25]): Active; Activity (U-87MG ATCC [26]): Active |
| CC(=NNC(=S)Nc1ccc([N+](=O)[O-])cc1)c1ccccn1 (mixture of isomers) | Dose-dependent effect | 52 | 160 | Dose-dependent effect | Dose-dependent effect | 140 | > 10000 | Active | Active | Active | Active | Active | Active | Active | Active | Active | Active | Active | Active | Active | Activity (U-87MG ATCC [19]): Active; Activity (U-87MG ATCC [20]): Active; Activity (MCF7 [21]): Active; Activity (T98G [22]): Active; Activity (U-87MG ATCC [23]): Active; Activity (MCF7 [24]): Active; Activity (T98G [25]): Active; Activity (U-87MG ATCC [26]): Active |
